According to ChEMBL document CHEMBL4052823, “Extra Sugar on Vancomycin: New Analogues for Combating Multidrug-Resistant Staphylococcus aureus and Vancomycin-Resistant Enterococci” (J Med Chem, 2018):
In brackets after ≈: the same amount, converted by molar mass.

Key:
Staphylococcus aureus [1] = assay: Antibacterial activity against healthcare-associated methicillin-resistant/vancomycin-intermediate Staphylococcus aureus Mu50 after 24 hrs by broth microdilution method; format: functional; settings: Mu50, 24 h
Procedure, shortened: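 Broth microdilution in cation-adjusted Mueller-Hinton II broth. DMSO stocks were diluted in broth and twofold serially from 128 to 0.0625 μg/mL or lower. Each well was inoculated with ~10^5 CFU of exponential-phase bacteria and incubated at 37 °C for 24 h. MIC was the lowest concentration giving complete growth inhibition, read per CLSI. Growth controls contained broth plus DMSO.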

Staphylococcus aureus [2] = assay: Antibacterial activity against vancomycin/methicillin-susceptible Staphylococcus aureus Newman […] after 24 hrs by broth microdilution method; format: functional
Procedure, shortened: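 Broth microdilution in cation-adjusted Mueller-Hinton II broth. […] Each well received ~10^5 CFU of exponential-phase bacteria and was incubated at 37 °C for 24 h. MIC was taken as the lowest concentration giving complete growth inhibition, interpreted per CLSI.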

Compound | MIC90 (Staphylococcus aureus [1]) [µg/mL] | MIC90 (Staphylococcus aureus [2]) [µg/mL]
CN[C@H](CC(C)C)C(=O)N[C@H]1C(=O)N[C@@H](CC(N)=O)C(=O)N[C@H]2C(=O)N[C@H]3C(=O)N[C@H](C(=O)N[C@H](C(=O)O)c4cc(O)c(CNCCCNC(=O)[C@H](O)[C@@H](O)[C@H](O[C@@H]5O[C@H](CO)[C@H](O)[C@H](O)[C@H]5O)[C@H](O)CO)c(O)c4-c4cc3ccc4O)[C@H](O)c3ccc(c(Cl)c3)Oc3cc2cc(c3O[C@@H]2O[C@H](CO)[C@@H](O)[C@H](O)[C@H]2O[C@H]2C[C@](C)(NCc3ccc(-c4ccc(Cl)cc4)cc3)[C@H](O)[C@H](C)O2)Oc2ccc(cc2Cl)[C@H]1O | 0.5 (≈ 0.241 µM) | 0.25 (≈ 0.12 µM)
CCCCCOc1ccc(CN[C@@]2(C)C[C@H](O[C@H]3[C@H](Oc4c5cc6cc4Oc4ccc(cc4Cl)[C@@H](O)[C@@H](NC(=O)[C@@H](CC(C)C)NC)C(=O)N[C@@H](CC(N)=O)C(=O)N[C@H]6C(=O)N[C@H]4C(=O)N[C@H](C(=O)N[C@H](C(=O)O)c6cc(O)c(CNCCCNC(=O)[C@H](O)[C@@H](O)[C@H](O)[C@H](O)CO)c(O)c6-c6cc4ccc6O)[C@H](O)c4ccc(c(Cl)c4)O5)O[C@H](CO)[C@@H](O)[C@@H]3O)O[C@@H](C)[C@H]2O)cc1 | 2 (≈ 1.06 µM) | 1 (≈ 0.529 µM)
C#Cc1ccc(CN[C@@]2(C)C[C@H](O[C@H]3[C@H](Oc4c5cc6cc4Oc4ccc(cc4Cl)[C@@H](O)[C@@H](NC(=O)[C@@H](CC(C)C)NC)C(=O)N[C@@H](CC(N)=O)C(=O)N[C@H]6C(=O)N[C@H]4C(=O)N[C@H](C(=O)N[C@H](C(=O)O)c6cc(O)c(CNCCCNC(=O)[C@H](O)[C@@H](O)[C@H](O)[C@H](O)CO)c(O)c6-c6cc4ccc6O)[C@H](O)c4ccc(c(Cl)c4)O5)O[C@H](CO)[C@@H](O)[C@@H]3O)O[C@@H](C)[C@H]2O)cc1 | 8 (≈ 4.38 µM) | 4 (≈ 2.19 µM)
CCCCCCCCCN[C@@]1(C)C[C@H](O[C@H]2[C@H](Oc3c4cc5cc3Oc3ccc(cc3Cl)[C@@H](O)[C@@H](NC(=O)[C@@H](CC(C)C)NC)C(=O)N[C@@H](CC(N)=O)C(=O)N[C@H]5C(=O)N[C@H]3C(=O)N[C@H](C(=O)N[C@H](C(=O)O)c5cc(O)c(CNCCCNC(=O)[C@H](O)[C@@H](O)[C@H](O)[C@H](O)CO)c(O)c5-c5cc3ccc5O)[C@H](O)c3ccc(c(Cl)c3)O4)O[C@H](CO)[C@@H](O)[C@@H]2O)O[C@@H](C)[C@H]1O | 2 (≈ 1.09 µM) | 0.5 (≈ 0.272 µM)
CCCCCCCCCCN[C@@]1(C)C[C@H](O[C@H]2[C@H](Oc3c4cc5cc3Oc3ccc(cc3Cl)[C@@H](O)[C@@H](NC(=O)[C@@H](CC(C)C)NC)C(=O)N[C@@H](CC(N)=O)C(=O)N[C@H]5C(=O)N[C@H]3C(=O)N[C@H](C(=O)N[C@H](C(=O)O)c5cc(O)c(CNCCCNC(=O)[C@H](O)[C@@H](O)[C@H](O)[C@H](O)CO)c(O)c5-c5cc3ccc5O)[C@H](O)c3ccc(c(Cl)c3)O4)O[C@H](CO)[C@@H](O)[C@@H]2O)O[C@@H](C)[C@H]1O | 0.5 (≈ 0.27 µM) | 0.12 (≈ 0.0647 µM)
CN[C@H](CC(C)C)C(=O)N[C@H]1C(=O)N[C@@H](CC(N)=O)C(=O)N[C@H]2C(=O)N[C@H]3C(=O)N[C@H](C(=O)N[C@H](C(=O)O)c4cc(O)c(CNCCCNC(=O)[C@H](O)[C@@H](O)[C@H](O)[C@H](O)CO)c(O)c4-c4cc3ccc4O)[C@H](O)c3ccc(c(Cl)c3)Oc3cc2cc(c3O[C@@H]2O[C@H](CO)[C@@H](O)[C@H](O)[C@H]2O[C@H]2C[C@](C)(NCc3ccc(-c4ccncc4)cc3)[C@H](O)[C@H](C)O2)Oc2ccc(cc2Cl)[C@H]1O | 4 (≈ 2.13 µM) | 1 (≈ 0.532 µM)
CCCCCCCCCCNCCN[C@@]1(C)C[C@H](O[C@H]2[C@H](Oc3c4cc5cc3Oc3ccc(cc3Cl)[C@@H](O)[C@@H](NC(=O)[C@@H](CC(C)C)NC)C(=O)N[C@@H](CC(N)=O)C(=O)N[C@H]5C(=O)N[C@H]3C(=O)N[C@H](C(=O)N[C@H](C(=O)O)c5cc(O)c(CNCCO[C@@H]6O[C@H](CO)[C@H](O)[C@H](O)[C@H]6O)c(O)c5-c5cc3ccc5O)[C@H](O)c3ccc(c(Cl)c3)O4)O[C@H](CO)[C@@H](O)[C@@H]2O)O[C@@H](C)[C@H]1O | 2 (≈ 1.07 µM) | 0.5 (≈ 0.268 µM)
CCCCCCCCCCNCCN[C@@]1(C)C[C@H](O[C@H]2[C@H](Oc3c4cc5cc3Oc3ccc(cc3Cl)[C@@H](O)[C@@H](NC(=O)[C@@H](CC(C)C)NC)C(=O)N[C@@H](CC(N)=O)C(=O)N[C@H]5C(=O)N[C@H]3C(=O)N[C@H](C(=O)N[C@H](C(=O)O)c5cc(O)c(CNCCCNC(=O)[C@H](O)[C@@H](O)[C@H](O[C@@H]6O[C@H](CO)[C@H](O)[C@H](O)[C@H]6O)[C@H](O)CO)c(O)c5-c5cc3ccc5O)[C@H](O)c3ccc(c(Cl)c3)O4)O[C@H](CO)[C@@H](O)[C@@H]2O)O[C@@H](C)[C@H]1O | 1 (≈ 0.486 µM) | 0.25 (≈ 0.121 µM)
CCc1ccc(CN[C@@]2(C)C[C@H](O[C@H]3[C@H](Oc4c5cc6cc4Oc4ccc(cc4Cl)[C@@H](O)[C@@H](NC(=O)[C@@H](CC(C)C)NC)C(=O)N[C@@H](CC(N)=O)C(=O)N[C@H]6C(=O)N[C@H]4C(=O)N[C@H](C(=O)N[C@H](C(=O)O)c6cc(O)c(CNCCO)c(O)c6-c6cc4ccc6O)[C@H](O)c4ccc(c(Cl)c4)O5)O[C@H](CO)[C@@H](O)[C@@H]3O)O[C@@H](C)[C@H]2O)cc1 | 4 (≈ 2.44 µM) | 2 (≈ 1.22 µM)
CCCCCCCCCCC(=O)N[C@@]1(C)C[C@H](O[C@H]2[C@H](Oc3c4cc5cc3Oc3ccc(cc3Cl)[C@@H](O)[C@@H](NC(=O)[C@@H](CC(C)C)NC)C(=O)N[C@@H](CC(N)=O)C(=O)N[C@H]5C(=O)N[C@H]3C(=O)N[C@H](C(=O)N[C@H](C(=O)O)c5cc(O)c(CNCCCNC(=O)[C@H](O)[C@@H](O)[C@H](O)[C@H](O)CO)c(O)c5-c5cc3ccc5O)[C@H](O)c3ccc(c(Cl)c3)O4)O[C@H](CO)[C@@H](O)[C@@H]2O)O[C@@H](C)[C@H]1O | 32 (≈ 17 µM) | 16 (≈ 8.5 µM)
CN[C@H](CC(C)C)C(=O)N[C@H]1C(=O)N[C@@H](CC(N)=O)C(=O)N[C@H]2C(=O)N[C@H]3C(=O)N[C@H](C(=O)N[C@H](C(=O)O)c4cc(O)c(CNCCCNC(=O)[C@H](O)[C@@H](O)[C@H](O)[C@H](O)CO)c(O)c4-c4cc3ccc4O)[C@H](O)c3ccc(c(Cl)c3)Oc3cc2cc(c3O[C@@H]2O[C@H](CO)[C@@H](O)[C@H](O)[C@H]2O[C@H]2C[C@](C)(NCc3ccc(OCc4cccc(-c5ccccc5)c4C)c(Cl)c3)[C@H](O)[C@H](C)O2)Oc2ccc(cc2Cl)[C@H]1O | 1 (≈ 0.492 µM) | 0.5 (≈ 0.246 µM)
CN[C@H](CC(C)C)C(=O)N[C@H]1C(=O)N[C@@H](CC(N)=O)C(=O)N[C@H]2C(=O)N[C@H]3C(=O)N[C@H](C(=O)N[C@H](C(=O)O)c4cc(O)c(CNCCCNC(=O)[C@H](O)[C@@H](O)[C@H](O)[C@H](O)CO)c(O)c4-c4cc3ccc4O)[C@H](O)c3ccc(c(Cl)c3)Oc3cc2cc(c3O[C@@H]2O[C@H](CO)[C@@H](O)[C@H](O)[C@H]2O[C@H]2C[C@](C)(NCc3ccc4c(c3)OCC4)[C@H](O)[C@H](C)O2)Oc2ccc(cc2Cl)[C@H]1O | 8 (≈ 4.33 µM) | 4 (≈ 2.17 µM)
CCCCCCc1ccc(CN[C@@]2(C)C[C@H](O[C@H]3[C@H](Oc4c5cc6cc4Oc4ccc(cc4Cl)[C@@H](O)[C@@H](NC(=O)[C@@H](CC(C)C)NC)C(=O)N[C@@H](CC(N)=O)C(=O)N[C@H]6C(=O)N[C@H]4C(=O)N[C@H](C(=O)N[C@H](C(=O)O)c6cc(O)c(CNCCCNC(=O)[C@H](O)[C@@H](O)[C@H](O)[C@H](O)CO)c(O)c6-c6cc4ccc6O)[C@H](O)c4ccc(c(Cl)c4)O5)O[C@H](CO)[C@@H](O)[C@@H]3O)O[C@@H](C)[C@H]2O)cc1 | 0.5 (≈ 0.265 µM) | 0.12 (≈ 0.0636 µM)
CCCCCCCCCC(=O)N[C@@]1(C)C[C@H](O[C@H]2[C@H](Oc3c4cc5cc3Oc3ccc(cc3Cl)[C@@H](O)[C@@H](NC(=O)[C@@H](CC(C)C)NC)C(=O)N[C@@H](CC(N)=O)C(=O)N[C@H]5C(=O)N[C@H]3C(=O)N[C@H](C(=O)N[C@H](C(=O)O)c5cc(O)c(CNCCCNC(=O)[C@H](O)[C@@H](O)[C@H](O)[C@H](O)CO)c(O)c5-c5cc3ccc5O)[C@H](O)c3ccc(c(Cl)c3)O4)O[C@H](CO)[C@@H](O)[C@@H]2O)O[C@@H](C)[C@H]1O | 64 (≈ 34.3 µM) | 32 (≈ 17.1 µM)
CCCCCCCCCCNCCN[C@@]1(C)C[C@H](O[C@H]2[C@H](Oc3c4cc5cc3Oc3ccc(cc3Cl)[C@@H](O)[C@@H](NC(=O)[C@@H](CC(C)C)NC)C(=O)N[C@@H](CC(N)=O)C(=O)N[C@H]5C(=O)N[C@H]3C(=O)N[C@H](C(=O)N[C@H](C(=O)O)c5cc(O)c(CNCCO[C@@H]6O[C@H](CO)[C@@H](O)[C@H](O)[C@H]6NC(C)=O)c(O)c5-c5cc3ccc5O)[C@H](O)c3ccc(c(Cl)c3)O4)O[C@H](CO)[C@@H](O)[C@@H]2O)O[C@@H](C)[C@H]1O | 4 (≈ 2.1 µM) | 1 (≈ 0.524 µM)
CCCCCCCCCN[C@@]1(C)C[C@H](O[C@H]2[C@H](Oc3c4cc5cc3Oc3ccc(cc3Cl)[C@@H](O)[C@@H](NC(=O)[C@@H](CC(C)C)NC)C(=O)N[C@@H](CC(N)=O)C(=O)N[C@H]5C(=O)N[C@H]3C(=O)N[C@H](C(=O)N[C@H](C(=O)O)c5cc(O)c(CNCCO)c(O)c5-c5cc3ccc5O)[C@H](O)c3ccc(c(Cl)c3)O4)O[C@H](CO)[C@@H](O)[C@@H]2O)O[C@@H](C)[C@H]1O | 0.5 (≈ 0.303 µM) | 0.12 (≈ 0.0728 µM)
CN[C@H](CC(C)C)C(=O)N[C@H]1C(=O)N[C@@H](CC(N)=O)C(=O)N[C@H]2C(=O)N[C@H]3C(=O)N[C@H](C(=O)N[C@H](C(=O)O)c4cc(O)c(CNCCCNC(=O)[C@H](O)[C@@H](O)[C@H](O)[C@H](O)CO)c(O)c4-c4cc3ccc4O)[C@H](O)c3ccc(c(Cl)c3)Oc3cc2cc(c3O[C@@H]2O[C@H](CO)[C@@H](O)[C@H](O)[C@H]2O[C@H]2C[C@](C)(NCc3ccc(C#C[Si](C)(C)C)cc3)[C@H](O)[C@H](C)O2)Oc2ccc(cc2Cl)[C@H]1O | 2 (≈ 1.05 µM) | 1 (≈ 0.526 µM)
